High-throughput results: PubChem, Johns Hopkins Ion Channel Center
KCNQ1 pot: potentiates or activates the human KCNQ1 potassium channel | P51787 | CHO-K1 KCNQ1, thallium flux FluxOR fluorescence; hits give high values | B-score at 10 µM | 0.35% of 310,000 active | AID 2648;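 active = fluorescence ratio B-score, a plate-corrected score, at least three library SD, with initial intensity B-score within 5 SD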
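System: CHO-K1 cells stably expressing KCNQ1 / Medium: assay buffer for compound exposure, DMSO matched across wells / Reagent: thallium- and potassium-containing depolarizing buffer / Compound: one concentration, matched DMSO / Incubation: 20 min compound pretreatment at room temperature / Measured by: kinetic FluxOR fluorescence, 10 s baseline plus 110 s post-stimulus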
KCNQ1 block: human KCNQ1 channel inhibition | AID 2642 | B-score at 10 µM | P51787 | 1.3% of 310,000 active | CHO-K1 KCNQ1, FluxOR thallium flux fluorescence; hits give high values;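 active = compounds whose thallium flux B-score, printed positive for inhibition, exceeds three library SD while starting fluorescence stays within three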;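 also: channel opened by potassium depolarization with thallium stimulus after 20 min compound exposure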
KCNK3 inh: human KCNK3 channel inhibition, primary screen; CHO-KCNK3 thallium flux, FluxOR fluorescence; hits give low values; B-score at 10 µM; 0.84% of 340,000 active;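 active = B-score under library mean minus 4 SD, starting fluorescence ratio at most library mean plus 5 SD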;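 also: more negative B-score means stronger inhibition of thallium flux through KCNK3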
hERG rescue: shields human hERG channel from block by proarrhythmic agents; activation (rescue from dofetilide block), less the hit threshold, % at 10 µM; Q12809; 0.51% of 310,000 active; CHO-hERG, FluxOR thallium flux, dofetilide IC70 present;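 active = activation above the mean of controls blocked by dofetilide plus 5 SD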;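 also: thallium influx through hERG after potassium depolarization seen as dye fluorescence rise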
KCNK9 inh: blocks the human KCNK9 two-pore domain potassium channel; HEK293 KCNK9, FluxOR thallium flux fluorescence; hits give low values; 1.2% of 310,000 active; B-score at 10 µM;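 active = ratio B-score over 3 SD below the library mean, with starting fluorescence within 5 SD of its mean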;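 also: negative B-score means less thallium flux so channel inhibition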
KCNQ1 block val: confirmation of human KCNQ1 potassium channel inhibitors; 93% of 1,600 active; shares compounds with KCNQ1 block; KCNQ1 cell line, FluxOR thallium flux fluorescence; inhibition, % at 10 µM; AID 588353;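 active = primary screen active, with duplicate mean exceeding buffer control mean plus 3 SD of buffer wells, cut at about 28% in these data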;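 also: 0% = buffer control ratio and 100% = XE991 inhibitor control ratio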
CHO KCNQ1 ctr: KCNQ1 inhibitor counter-screen hit in parental CHO cells. parental CHO-K1, FluxOR thallium flux fluorescence ratio; hits give low values; zero means no signal rise above baseline. 21% of 1,600 active. shares compounds with KCNQ1 block. fluorescence ratio (Tl flux) at 10 µM. AID 588366;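 active = mean of duplicate thallium-flux fluorescence ratios in parental host cells more than 5 SD below the buffer control mean, cut at about 0.38 in these data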;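 also: ratio is peak minus minimum fluorescence divided by baseline fluorescence; actives read low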
KCNQ1 ephys val: human KCNQ1 inhibition validated by electrophysiology. AID 624120. calls only at 10 µM. 20% of 490 active. shares compounds with KCNQ1 block. KCNQ1-CHO cells, automated patch clamp current;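 active = KCNQ1 current drop exceeding 3 SD of negative control wells, seen in both duplicate runs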;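 also: steady state current during a 2 s step from -80 to +40 mV; negative values mean current inhibition and positive values mean potentiation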
KCNQ2 spec: selectivity of KCNQ1 inhibitors: inhibition of rat KCNQ2 channel; shares compounds with KCNQ1 block; KCNQ2 cells, FluxOR thallium flux fluorescence; inhibition, % at 10 µM; 71% of 1,600 active;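 active = mean percent inhibition of the KCNQ2 thallium signal more than 5 SD above the buffer-only control wells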;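 also: KCNQ2 expressed in CHO cells; 0% = buffer control wells and 100% = XE-991 inhibitor control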
KCNQ1-KCNE1 inh: KCNQ1 inhibitor that also blocks human KCNQ1/KCNE1 channel. shares compounds with KCNQ1 block. KCNQ1/KCNE1 cells, FluxOR thallium flux fluorescence. inhibition, % at 10 µM. 77% of 1,600 active. AID 652147;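 active = mean percent inhibition of duplicate wells above the buffer-only control mean plus 3 SD of those controls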;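 also: 0% = buffer only wells and 100% = XE-991 inhibitor control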
Target sequence (P51787 whole entry, looked up): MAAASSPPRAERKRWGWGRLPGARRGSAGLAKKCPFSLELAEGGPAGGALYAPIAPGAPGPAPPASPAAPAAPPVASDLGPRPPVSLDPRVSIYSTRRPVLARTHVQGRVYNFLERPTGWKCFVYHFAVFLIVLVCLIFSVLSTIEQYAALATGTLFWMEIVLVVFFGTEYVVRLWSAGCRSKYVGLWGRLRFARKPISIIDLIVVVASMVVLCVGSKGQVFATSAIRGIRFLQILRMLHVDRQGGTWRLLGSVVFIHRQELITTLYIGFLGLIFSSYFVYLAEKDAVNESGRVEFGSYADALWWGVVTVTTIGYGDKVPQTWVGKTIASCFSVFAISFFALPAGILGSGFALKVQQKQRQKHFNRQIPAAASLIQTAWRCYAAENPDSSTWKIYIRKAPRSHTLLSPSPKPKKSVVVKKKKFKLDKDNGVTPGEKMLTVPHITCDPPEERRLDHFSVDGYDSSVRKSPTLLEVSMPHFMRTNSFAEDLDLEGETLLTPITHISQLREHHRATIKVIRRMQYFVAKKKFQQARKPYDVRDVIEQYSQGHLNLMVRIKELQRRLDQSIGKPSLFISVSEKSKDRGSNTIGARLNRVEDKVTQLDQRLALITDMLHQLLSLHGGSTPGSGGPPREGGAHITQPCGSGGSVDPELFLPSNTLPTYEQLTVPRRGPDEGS
* = called active by the depositor; i = inactive; . = no result given; + = active, no number. An excerpt weighted towards active compounds, which were near 3.1% of everything screened.

SMILES	KCNQ1 pot	KCNQ1 block	KCNK3 inh	hERG rescue	KCNK9 inh	others
CN1CCN(CCCNC(=O)c2ccc(/C=C3\Sc4ccccc4N(Cc4ccccc4F)C3=O)cc2)CC1	i	i	i	-39	i
Cc1ccc(C(=O)N/N=C/c2cccc(OC(=O)/C=C/c3ccco3)c2)cn1	i	i	i	-11	i
CC(C)Cc1cc(C(=O)N2CCN(C(c3ccccc3)c3ccccc3)CC2)no1	i	7*	i	-9	i	KCNQ1 block val=136*;CHO KCNQ1 ctr=0.44;KCNQ1 ephys val=i;KCNQ2 spec=109%*;KCNQ1-KCNE1 inh=176%*
CCC(C(=O)O)n1nnc(-c2ccc(-c3ccc(OC)cc3)cc2)n1 (configuration not stated)	i	i	i	-4	i
CCn1c(O)c(N=NC(=S)NCC2CCCO2)c2ccccc21 (configuration not stated)	i	i	i	6.3*	i
Cc1cc(C)n(-c2ccc(C(=O)Nc3cccc([N+](=O)[O-])c3)cc2)n1	i	9*	i	-12	i
COc1ccccc1C(c1nnnn1Cc1ccccc1)N1CCN(c2nc3ccccc3s2)CC1 (configuration not stated)	i	i	i	-7	i
O=C1C=CC(=O)c2c(O)c(N3CCN(CCOCCO)CC3)c(Br)c(O)c21	.	.	-11*	.	.
CS(=O)(=O)c1ncc(Cl)c(C(=O)Nc2ccc(N3CCOCC3)cc2)n1	i	7*	i	-27	i	KCNQ1 block val=73*;CHO KCNQ1 ctr=0.41;KCNQ2 spec=92%*;KCNQ1-KCNE1 inh=108%*
O=[N+]([O-])c1ccc(-[n+]2ccc3ccccc3c2)c([N+](=O)[O-])c1	i	i	i	-13	i
COc1cc(C(=O)COC(=O)C2CCN(c3ccc(C(F)(F)F)cn3)CC2)ccc1OC(F)F	i	6*	i	-17	i	KCNQ1 block val=62*;CHO KCNQ1 ctr=0.48;KCNQ2 spec=115%*;KCNQ1-KCNE1 inh=62%*
CCOc1ccc(C(C)=O)cc1CSc1nc2nc(C)cc(C)n2n1	i	i	i	-14	i
COc1ccc(/C=C2/C(=O)OCc3cc(OC)c(OC)cc32)cc1	i	i	i	-5	i
C[C@H](CO)N1C[C@H](C)[C@@H](CN(C)C(=O)Nc2ccccc2)Oc2ccc(NC(=O)CCC(F)(F)F)cc2C1=O	.	.	i	.	.
CCOC(=O)C1=C(C)OC(N)=C(C#N)C1c1cccs1 (configuration not stated)	i	i	i	-6	i
CC(C)c1cc(C(=O)N2CCN(C(c3ccccc3)c3ccccc3)CC2)no1	i	7*	i	-7	-7.9*	KCNQ1 block val=108*;CHO KCNQ1 ctr=0.41;KCNQ1 ephys val=i;KCNQ2 spec=103%*;KCNQ1-KCNE1 inh=110%*
COC(CNC(=O)[C@H](Cc1ccccc1)N1Cc2ccccc2C1=O)OC	i	i	i	-3	i
CC(Oc1cccc(Cl)c1)C(=O)Nc1ccccc1N1CCCCC1 (configuration not stated)	i	9*	i	-11	-7.8*	KCNQ1 block val=116*;CHO KCNQ1 ctr=0.47;KCNQ1 ephys val=i;KCNQ2 spec=84%*;KCNQ1-KCNE1 inh=138%*
COc1ccc(N(C(=O)Nc2ccc(Cl)cc2)C2=NCCC2)cc1	i	12*	i	-10	i	KCNQ1 block val=130*;CHO KCNQ1 ctr=0.37*;KCNQ2 spec=132%*;KCNQ1-KCNE1 inh=200%*
Cc1nn(-c2ccccc2)c(C)c1NC(=O)COC(=O)CCc1ccccc1	i	i	i	-7	i
Cc1ccc(N2C(=O)c3ccccc3NC2c2ccccc2O)cc1 (configuration not stated)	i	i	i	-1	i
Cc1nc2nc(-c3ccccc3)cn2nc1C	i	i	i	3	i
O=C(Nc1ccc(F)cc1)C(NC1CCCCC1)c1ccccc1 (configuration not stated)	i	7*	i	-5	i	KCNQ1 block val=76*;CHO KCNQ1 ctr=0.48;KCNQ2 spec=65%*;KCNQ1-KCNE1 inh=105%*
N#CC1=C(N)Oc2n[nH]c(-c3ccccc3)c2C1c1cccnc1 (configuration not stated)	i	i	i	-11	i
S=C(NCCSCc1ccc(Cl)c(Cl)c1)Nc1ccccc1	i	11*	i	-7	i	KCNQ1 block val=76*;CHO KCNQ1 ctr=0.39;KCNQ2 spec=80%*;KCNQ1-KCNE1 inh=65%*
SMILES	KCNQ1 pot	KCNQ1 block	KCNK3 inh	hERG rescue	KCNK9 inh	others
c1cncc(CNc2ncnc3sccc23)c1	i	10*	i	-11	i	KCNQ1 block val=0;CHO KCNQ1 ctr=0.46;KCNQ2 spec=i;KCNQ1-KCNE1 inh=i
O=C(Nc1ccncc1)C1(c2ccccc2)CCCC1	i	i	i	1	i
Cc1ccc2c(c1)C1(C(=O)N2)N2CCCC2C(C(=O)c2ccc3ccccc3c2)C12C(=O)Nc1ccccc12 (configuration not stated)	.	.	i	.	.
COc1ccc2c(c1)oc(=O)c1c3ccccc3[nH]c21	i	i	i	-4	i
COc1ccc(Nc2nc(-c3ccccc3)nc3ccccc23)c(OC)c1	i	11*	i	-8	i	KCNQ1 block val=+;CHO KCNQ1 ctr=0.41;KCNQ1 ephys val=i;KCNQ2 spec=108%*;KCNQ1-KCNE1 inh=i
CCc1oc2ccccc2c1C(=O)c1cc(Br)c(O)c(Br)c1	i	9*	i	-28	i	KCNQ1 block val=77*;CHO KCNQ1 ctr=0.5;KCNQ2 spec=i;KCNQ1-KCNE1 inh=43%*
CN1c2ccccc2C(C)(C)C12C=Cc1cc(O)ccc1O2 (configuration not stated)	i	9*	i	-22	i	KCNQ1 block val=132*;CHO KCNQ1 ctr=0.36*;KCNQ2 spec=128%*;KCNQ1-KCNE1 inh=168%*
NC(=O)C1CN(C(=O)c2nn(Cc3ccccc3)c(=O)c3ccccc23)c2ccccc2O1 (configuration not stated)	.	.	i	.	.
Cc1cc2c(cc1C)C(c1ccsc1)CC(=O)N2 (configuration not stated)	i	i	i	-16	i
CN(CCc1ccccc1)C(=O)c1ccc(NC(=O)Cc2ccc(NC(=O)C3CCN(C(=O)c4ccccc4)CC3)cc2)cc1	.	.	i	.	.
COc1ccc(Nc2nc(NC(C)(C)C)nc(N3CCCC3)n2)c(OC)c1	i	8*	i	-15	i	KCNQ1 block val=144*;CHO KCNQ1 ctr=0.32*;KCNQ2 spec=i;KCNQ1-KCNE1 inh=+
C=CCSc1nc2c(c(C3CC=CCC3)c1C#N)CCC2 (configuration not stated)	i	6*	i	-3	-7.7*	KCNQ1 block val=88*;CHO KCNQ1 ctr=0.46;KCNQ1 ephys val=i;KCNQ2 spec=101%*;KCNQ1-KCNE1 inh=143%*
O=C(Cc1ccccc1)NCC(=O)Nc1ccccc1Br	i	i	i	-2	i
CC(=O)c1ccc(NC(=O)Cc2ccsc2)cc1	i	i	i	-3	i
